The source of these data is publication PMC6130848 (Circulation. Cardiovascular imaging, 2018).

Residues, ends and D or L forms follow the SMILES beside them. No end group written: not given here. *: point of attachment. DOTA = O=C(O)CN1CCN(CC(=O)O)CCN(CC(=O)*)CCN(CC(=O)O)CC1

The format of data set [1] is in vivo. To be noted: biodistribution of ^64Cu-labeled probes.
Data set [2] deals with tropoelastin, mature elastin, collagen I, fibronectin, human serum albumin. The format is binding. Conditions: Eu-labelled probes, in vitro.
For a further data set, the target named is T1, tropoelastin (Homo sapiens, UniProt P15502).
T1 sequence (P15502 27-786): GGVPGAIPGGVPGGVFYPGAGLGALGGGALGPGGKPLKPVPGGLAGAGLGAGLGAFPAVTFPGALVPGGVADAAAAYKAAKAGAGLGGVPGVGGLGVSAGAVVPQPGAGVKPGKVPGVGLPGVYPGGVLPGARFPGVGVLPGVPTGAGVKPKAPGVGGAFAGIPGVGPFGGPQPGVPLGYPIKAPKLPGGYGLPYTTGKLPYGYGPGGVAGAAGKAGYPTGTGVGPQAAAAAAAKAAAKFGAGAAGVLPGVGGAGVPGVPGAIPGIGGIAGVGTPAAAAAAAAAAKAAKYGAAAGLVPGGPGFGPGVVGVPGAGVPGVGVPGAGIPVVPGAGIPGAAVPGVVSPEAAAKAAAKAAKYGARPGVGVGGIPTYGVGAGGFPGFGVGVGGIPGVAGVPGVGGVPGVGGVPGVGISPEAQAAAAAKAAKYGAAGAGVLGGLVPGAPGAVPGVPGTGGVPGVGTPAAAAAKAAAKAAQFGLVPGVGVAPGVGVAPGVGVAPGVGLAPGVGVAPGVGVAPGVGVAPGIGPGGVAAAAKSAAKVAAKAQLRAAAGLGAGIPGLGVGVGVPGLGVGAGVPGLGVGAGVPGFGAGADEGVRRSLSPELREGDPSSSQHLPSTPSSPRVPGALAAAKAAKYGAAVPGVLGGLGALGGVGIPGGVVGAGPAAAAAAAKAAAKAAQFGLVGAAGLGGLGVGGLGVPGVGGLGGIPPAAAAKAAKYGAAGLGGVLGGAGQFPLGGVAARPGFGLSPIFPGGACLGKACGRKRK
The format is binding.

For data set [3], the system named is vessel wall tropoelastin of ApoE^-/- mice. Conditions: feed or water, 40 mg/kg, 2016 h.
The test system is the same in data set [4]. Conditions: 2016 h.
A further data set has as its system diseased vessel sections. On the set-up: species or system mouse. To be noted: 200nM, 24h, 4°C. Put shortly: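 Vessel sections incubated with rhodamine-labelled tropoelastin-binding peptide (200nM solution) for 24h at 4°C, then counterstained for nuclei with Hoechst (1:3000, 15 min, room temperature). Kept shielded from light throughout and mounted in Mowiol medium containing 2.5% DABCO. Read-out by fluorescent microscopy.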

The conditions of data set [5]: 20MHz, 37°C; cited from earlier work.
The conditions of data set [6]: tissue and species not stated; cited from earlier work.

On to `CC(C)[C@H](NC(=O)[C@H](Cc1c[nH]cn1)NC(=O)[C@H](CC(=O)O)NC(=O)[C@@H]1CCCN1C(=O)[C@H](Cc1ccc(O)cc1)NC(=O)[C@@H](N)CCCCNC(=O)CN1CCN(CC(=O)O)CCN(CC(=O)O)CCN(CC(=O)O)CC1)C(=O)N[C@@H](CCC(N)=O)C(=O)N[C@@H](Cc1ccc(O)cc1)C(=O)N[C@H](C(=O)N[C@@H](Cc1c[nH]cn1)C(=O)N[C@@H](Cc1ccc(O)cc1)C(=O)O)[C@@H](C)O` [K(^64Cu-DOTA)-YPDH, metal not drawn] (H-K(DOTA)YPDHVQYTHY-OH), for which, in data set [1], the liver uptake entry was “some liver uptake”.

With `CC(C)C[C@H](NC(=O)[C@@H]1CCCN1C(=O)[C@H](CO)NC(=O)[C@H](C)NC(=O)[C@H](CCC(=O)O)NC(=O)[C@H](CC(=O)O)NC(=O)[C@H](CCC(N)=O)NC(=O)[C@H](C)NC(=O)[C@H](CO)NC(=O)[C@@H]1CCCN1C(=O)[C@H](CO)NC(=O)CNC(=O)[C@@H](NC(=O)[C@@H](NC(=O)CN1CCN(CC(=O)O)CCN(CC(=O)O)CCN(CC(=O)O)CC1)C(C)C)C(C)C)C(=O)N[C@@H](CO)C(=O)O` [(Eu-DOTA)-VVGS] ({DOTA}-VVGSPSAQDEASPLS-OH), the “selectivity towards tropoelastin compared with collagen I, fibronectin and HSA” value in data set [2] is “high selectivity”. On tropoelastin, this molecule returned a binding to tropoelastin of 64±7%.

On to `CC[C@H](C)C(=O)O[C@H]1C[C@H](O)C=C2C=C[C@H](C)[C@H](CC[C@@H](O)C[C@@H](O)CC(=O)O)[C@H]21` [statin, pravastatin], for which the “% tropoelastin (immunopositive area/vessel wall area)” value in data set [3] is 11.41±0.35%. Also, the “vessel wall tropoelastin concentration (western blotting)” value in data set [4] is given as 1.17±0.09 mg/gr tissue.

VVGSPSAQDEASPLS: the “fluorescent signal in tropoelastin-rich areas of diseased vessels” value in the data set with diseased vessel sections is listed as “fluorescent signal”.

Take `O=C([O-])CN(CCN(CC(=O)[O-])CC(=O)O)CCN(CC(=O)[O-])CC(=O)O.[Gd+3]` [Gd-DTPA]: the “relaxivity r1” value in data set [5] is 4.02 mM⁻¹ s⁻¹.

With “{DOTA}-VVGSPSAQDEASPLS [(^64Cu –DOTA)-VVGS]”, the uptake in data set [6] was 7.2 %ID/g.

On to `CC(C)[C@H](NC(=O)[C@H](Cc1c[nH]cn1)NC(=O)[C@H](CC(=O)O)NC(=O)[C@@H]1CCCN1C(=O)[C@H](Cc1ccc(O)cc1)NC(=O)[C@@H](N)CCCCNC(=O)CN1CCN(CC(=O)O)CCN(CC(=O)O)CCN(CC(=O)O)CC1)C(=O)N[C@@H](CCC(N)=O)C(=O)N[C@@H](Cc1ccc(O)cc1)C(=O)N[C@H](C(=O)N[C@@H](Cc1c[nH]cn1)C(=O)N[C@@H](Cc1ccc(O)cc1)C(=O)O)[C@@H](C)O` [K(Eu-DOTA)-YPDH] (H-K(DOTA)YPDHVQYTHY-OH), for which, in data set [2], the “selectivity towards tropoelastin compared with collagen I, fibronectin and HSA” value is “high selectivity”. Besides, on tropoelastin, the binding to tropoelastin was found to be 84± 4%.
